Source: ChEMBL document CHEMBL1145628, “New tetrazole-based selective anandamide uptake inhibitors” (Bioorg Med Chem Lett, 2008)

Legend:
[1] = target: Transient receptor potential cation channel subfamily A member 1 (Rattus norvegicus, UniProt Q6RI86); assay: Agonist activity at rat TRPA1 channel expressed in human HEK293 cells assessed as elevation in intracellular calcium flux; assay type: functional, cell-based
Summary of the method: (§1)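 Stably rat TRPA1-transfected HEK-293 cells, grown 3 days, were loaded with 4 µM Fluo4-AM plus 0.02% Pluronic for 1 h at room temperature. They were washed and resuspended in Tyrode's buffer pH 7.4, and [Ca2+]i was read under stirring (ex 488/em 516 nm) before and after compound addition. EC50 is the half-maximal [Ca2+]i rise. Efficacy (100 µM compound) is expressed relative to 100 µM mustard oil; n = 4 means.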

[2] = target: T1, Transient receptor potential cation channel subfamily V member 1 (Homo sapiens, UniProt Q8NER1); assay: Agonist activity at human TRPV1 channel expressed in human HEK293 cells assessed as elevation in intracellular calcium flux at 10 uM relative to ionomycin; assay type: functional, cell-based
T1 sequence (Q8NER1 whole entry): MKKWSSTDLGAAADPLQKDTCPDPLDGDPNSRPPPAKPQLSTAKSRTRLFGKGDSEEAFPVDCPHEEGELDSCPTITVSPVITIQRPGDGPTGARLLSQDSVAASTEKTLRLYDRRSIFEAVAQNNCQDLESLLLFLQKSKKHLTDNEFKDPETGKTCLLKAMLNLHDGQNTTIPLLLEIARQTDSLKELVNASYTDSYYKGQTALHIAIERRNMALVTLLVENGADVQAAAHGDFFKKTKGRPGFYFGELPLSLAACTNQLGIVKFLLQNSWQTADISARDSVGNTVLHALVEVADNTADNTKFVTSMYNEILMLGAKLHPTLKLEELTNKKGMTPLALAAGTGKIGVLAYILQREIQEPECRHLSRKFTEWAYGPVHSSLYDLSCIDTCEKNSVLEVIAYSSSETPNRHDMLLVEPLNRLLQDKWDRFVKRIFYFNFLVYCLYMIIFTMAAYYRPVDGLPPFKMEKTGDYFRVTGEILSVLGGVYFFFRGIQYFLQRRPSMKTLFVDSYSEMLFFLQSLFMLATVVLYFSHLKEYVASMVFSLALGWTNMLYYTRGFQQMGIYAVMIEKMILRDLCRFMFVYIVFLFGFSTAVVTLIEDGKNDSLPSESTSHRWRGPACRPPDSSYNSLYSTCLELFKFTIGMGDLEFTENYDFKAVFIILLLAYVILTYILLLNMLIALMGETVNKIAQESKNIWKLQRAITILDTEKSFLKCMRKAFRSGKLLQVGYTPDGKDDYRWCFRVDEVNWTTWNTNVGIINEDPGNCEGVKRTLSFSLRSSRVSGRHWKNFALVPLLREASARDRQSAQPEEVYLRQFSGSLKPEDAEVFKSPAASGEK
Summary of the method: (§2)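 HEK-293 cells overexpressing TRPV1 were used, with intracellular Ca2+ elevation as the read-out. The single-point value is the effect of 10 µM compound as percent of the Ca2+ response to 4 µM ionomycin. Data are means of 4 separate determinations.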

[3] = target: T1, Transient receptor potential cation channel subfamily V member 1; assay: Agonist activity at human TRPV1 channel expressed in human HEK293 cells assessed as elevation in intracellular calcium flux; assay type: functional, cell-based; summary of the method: as §2
[4] = Inhibition of human MAGL mediated [14C]2-AG hydrolysis in COS cell; assay type: cell-based
Summary of the method: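 Enzyme source was cytosolic fractions of COS cells (MAGL-expressing), with hydrolysis of [14C]2-AG as the read-out; means of 4 determinations.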

Cannabinoid receptor 2 = Cannabinoid receptor 2 (Homo sapiens, UniProt P34972); assay: Binding affinity to human CB2 receptor expressed in COS cells; assay type: cell-based
Sequence of Cannabinoid receptor 2 (P34972 whole entry): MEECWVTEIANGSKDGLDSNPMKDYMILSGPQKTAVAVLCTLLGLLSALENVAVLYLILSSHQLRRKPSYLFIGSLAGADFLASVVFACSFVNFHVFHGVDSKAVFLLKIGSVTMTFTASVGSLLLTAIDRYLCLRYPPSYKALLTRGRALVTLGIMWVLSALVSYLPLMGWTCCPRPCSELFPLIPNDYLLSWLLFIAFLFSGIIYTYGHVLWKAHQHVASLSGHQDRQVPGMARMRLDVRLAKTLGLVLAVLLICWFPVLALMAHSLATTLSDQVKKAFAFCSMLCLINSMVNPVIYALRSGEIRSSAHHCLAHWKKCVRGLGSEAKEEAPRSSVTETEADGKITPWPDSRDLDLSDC
Summary of the method: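 Human CB2 receptor expressed by transfection in COS cells. Each value is the mean of 4 separate determinations.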

[5] = target: T2, Fatty-acid amide hydrolase 1 (Rattus norvegicus, UniProt P97612); assay: Inhibition of rat brain FAAH mediated [14C]anandamide hydrolysis
T2 sequence (P97612 whole entry): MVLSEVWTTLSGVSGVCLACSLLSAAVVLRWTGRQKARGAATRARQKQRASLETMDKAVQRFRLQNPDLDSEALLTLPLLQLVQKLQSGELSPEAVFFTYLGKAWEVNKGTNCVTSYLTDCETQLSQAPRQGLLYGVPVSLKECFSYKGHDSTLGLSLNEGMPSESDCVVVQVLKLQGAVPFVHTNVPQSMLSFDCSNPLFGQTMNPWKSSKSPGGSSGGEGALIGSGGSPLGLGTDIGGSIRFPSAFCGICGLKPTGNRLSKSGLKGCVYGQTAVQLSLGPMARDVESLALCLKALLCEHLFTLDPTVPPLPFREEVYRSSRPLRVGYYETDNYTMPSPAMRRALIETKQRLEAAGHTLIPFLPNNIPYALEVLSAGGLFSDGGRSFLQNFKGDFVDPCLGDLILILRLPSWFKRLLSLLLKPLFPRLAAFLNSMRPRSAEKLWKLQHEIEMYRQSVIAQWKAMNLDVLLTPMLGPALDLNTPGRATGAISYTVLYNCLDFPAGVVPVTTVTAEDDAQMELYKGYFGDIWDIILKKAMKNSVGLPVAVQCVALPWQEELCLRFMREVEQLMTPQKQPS
Summary of the method: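 Hydrolysis of [14C]anandamide was measured with rat brain membranes as the enzyme source; means of n = 4.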

RBL-2H3 = assay: Inhibition of [14C]anandamide uptake in rat RBL-2H3; assay type: functional, cell-based
Summary of the method: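 Uptake of [14C]anandamide was measured in intact RBL-2H3 cells; means of n = 4.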

[6] = target: Transient receptor potential cation channel subfamily A member 1 (Rattus norvegicus) (UniProt Q6RI86); assay: Agonist activity at rat TRPA1 channel expressed in human HEK293 cells assessed as elevation in intracellular calcium flux at 100 uM relative to mustard oil; assay type: functional, cell-based; summary of the method: as §1
Sequence of Transient receptor potential cation channel subfamily A member 1 (Rattus norvegicus) (Q6RI86 whole entry): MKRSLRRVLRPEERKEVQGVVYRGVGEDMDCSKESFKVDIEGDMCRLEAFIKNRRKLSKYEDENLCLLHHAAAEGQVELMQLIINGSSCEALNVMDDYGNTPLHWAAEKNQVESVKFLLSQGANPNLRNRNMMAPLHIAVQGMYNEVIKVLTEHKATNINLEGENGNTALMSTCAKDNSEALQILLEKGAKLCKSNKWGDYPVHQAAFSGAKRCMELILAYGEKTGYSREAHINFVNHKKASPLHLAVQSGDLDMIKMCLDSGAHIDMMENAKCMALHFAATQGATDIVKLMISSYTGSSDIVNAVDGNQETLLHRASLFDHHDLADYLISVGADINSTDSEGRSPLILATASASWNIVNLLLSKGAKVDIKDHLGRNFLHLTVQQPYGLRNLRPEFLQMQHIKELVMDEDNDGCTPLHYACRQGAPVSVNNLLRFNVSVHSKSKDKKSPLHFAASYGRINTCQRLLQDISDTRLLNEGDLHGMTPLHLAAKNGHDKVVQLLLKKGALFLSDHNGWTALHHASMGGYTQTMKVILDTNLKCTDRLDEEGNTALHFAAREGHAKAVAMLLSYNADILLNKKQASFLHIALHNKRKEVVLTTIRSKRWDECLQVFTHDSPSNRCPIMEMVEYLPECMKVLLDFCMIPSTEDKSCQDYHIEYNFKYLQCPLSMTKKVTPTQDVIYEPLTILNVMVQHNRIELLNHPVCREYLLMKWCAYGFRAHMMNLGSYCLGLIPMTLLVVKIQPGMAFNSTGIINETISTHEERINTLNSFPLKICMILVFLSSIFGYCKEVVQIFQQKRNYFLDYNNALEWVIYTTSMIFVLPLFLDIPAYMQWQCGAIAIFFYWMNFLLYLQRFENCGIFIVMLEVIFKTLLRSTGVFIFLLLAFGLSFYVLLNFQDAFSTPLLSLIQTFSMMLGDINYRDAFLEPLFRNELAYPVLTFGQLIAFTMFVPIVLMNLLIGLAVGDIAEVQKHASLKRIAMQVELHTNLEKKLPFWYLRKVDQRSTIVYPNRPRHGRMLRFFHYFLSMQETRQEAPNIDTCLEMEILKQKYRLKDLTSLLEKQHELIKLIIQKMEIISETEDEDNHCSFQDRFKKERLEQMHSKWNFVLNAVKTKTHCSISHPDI

[7] = target: T3, Diacylglycerol lipase-alpha (Homo sapiens, UniProt Q9Y4D2); assay: Inhibition of human DAGLalpha mediated sn-1-[14C]oleoyl-2-arachidonoyl-glycerol hydrolysis to 2-AG in COS cell
T3 sequence (Q9Y4D2 whole entry): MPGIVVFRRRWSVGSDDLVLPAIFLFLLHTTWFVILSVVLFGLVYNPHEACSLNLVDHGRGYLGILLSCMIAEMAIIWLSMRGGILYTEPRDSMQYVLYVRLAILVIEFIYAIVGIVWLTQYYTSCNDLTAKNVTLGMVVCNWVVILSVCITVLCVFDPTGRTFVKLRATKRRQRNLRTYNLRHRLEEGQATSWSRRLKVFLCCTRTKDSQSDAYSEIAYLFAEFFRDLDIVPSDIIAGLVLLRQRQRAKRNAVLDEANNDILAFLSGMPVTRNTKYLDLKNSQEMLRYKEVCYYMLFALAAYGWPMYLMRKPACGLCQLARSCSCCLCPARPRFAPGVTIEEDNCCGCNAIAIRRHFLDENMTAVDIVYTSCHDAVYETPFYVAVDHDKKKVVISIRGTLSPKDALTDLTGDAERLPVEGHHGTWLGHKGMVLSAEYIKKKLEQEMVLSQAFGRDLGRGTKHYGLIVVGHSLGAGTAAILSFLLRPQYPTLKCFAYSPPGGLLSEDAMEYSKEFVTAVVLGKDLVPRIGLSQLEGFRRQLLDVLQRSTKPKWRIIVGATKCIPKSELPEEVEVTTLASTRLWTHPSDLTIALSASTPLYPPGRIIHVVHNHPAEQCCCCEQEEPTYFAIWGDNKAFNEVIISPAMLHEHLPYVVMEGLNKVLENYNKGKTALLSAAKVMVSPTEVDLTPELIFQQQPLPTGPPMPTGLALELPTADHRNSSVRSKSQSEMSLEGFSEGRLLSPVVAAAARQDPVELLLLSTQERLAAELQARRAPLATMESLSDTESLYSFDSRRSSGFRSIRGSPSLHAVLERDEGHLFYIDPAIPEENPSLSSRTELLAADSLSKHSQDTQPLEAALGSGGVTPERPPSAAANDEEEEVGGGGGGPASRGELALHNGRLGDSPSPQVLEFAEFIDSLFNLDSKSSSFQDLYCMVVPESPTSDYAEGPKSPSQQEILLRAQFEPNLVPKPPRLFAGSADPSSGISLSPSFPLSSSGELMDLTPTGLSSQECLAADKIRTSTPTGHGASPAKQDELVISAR
Summary of the method: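 Substrate: sn-1-[14C]oleoyl-2-arachidonoyl-glycerol. Conversion into 2-AG and [14C]oleic acid was followed using membranes of COS cells overexpressing human recombinant DAGLα; n = 4 means.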

Cannabinoid receptor 1 = Cannabinoid receptor 1 (Homo sapiens, UniProt P21554); assay: Binding affinity to human CB1 receptor expressed in COS cells; assay type: cell-based
Sequence of Cannabinoid receptor 1 (P21554 whole entry): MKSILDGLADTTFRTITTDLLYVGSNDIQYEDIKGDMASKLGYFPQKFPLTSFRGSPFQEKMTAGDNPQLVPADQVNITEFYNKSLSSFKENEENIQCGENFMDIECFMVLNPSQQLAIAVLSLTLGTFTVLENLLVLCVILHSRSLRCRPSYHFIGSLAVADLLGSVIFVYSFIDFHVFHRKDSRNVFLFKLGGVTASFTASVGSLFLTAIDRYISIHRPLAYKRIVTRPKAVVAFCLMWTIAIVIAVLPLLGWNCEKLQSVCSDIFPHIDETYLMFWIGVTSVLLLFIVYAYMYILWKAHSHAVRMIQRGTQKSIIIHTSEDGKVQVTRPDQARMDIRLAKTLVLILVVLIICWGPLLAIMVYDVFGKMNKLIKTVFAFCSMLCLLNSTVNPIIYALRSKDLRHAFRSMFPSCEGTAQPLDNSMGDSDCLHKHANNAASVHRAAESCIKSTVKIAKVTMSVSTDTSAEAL
Summary of the method: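 Tested at CB1 receptors in transfected COS cells; means of 4 separate determinations.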

Sequence of Transient receptor potential cation channel subfamily A member 1 (Q6RI86 whole entry): as the sequence (Q6RI86 whole entry) above

| SMILES | EC50 [1] | Efficacy [2] | EC50 [3] | IC50 [4] | Ki (Cannabinoid receptor 2) | IC50 [5] | IC50 (RBL-2H3) | Efficacy [6] | IC50 [7] | Ki (Cannabinoid receptor 1) |
| --- | --- | --- | --- | --- | --- | --- | --- | --- | --- | --- |
| COC(=O)Cn1nnnc1CNC(=O)c1ccc(-c2ccccc2)cc1 | > 100 µM | 8.6% | 29.6 µM | > 10 µM | > 10 µM | > 50 µM | > 25 µM | 0% | > 10 µM | > 10 µM |
| CC(=O)Cn1nnc(CNC(=O)c2ccc(-c3ccccc3)cc2)n1 | > 100 µM | 0% | > 100 µM | > 10 µM | > 10 µM | > 50 µM | > 25 µM | 14% | > 10 µM | > 10 µM |
| N#CCn1nnnc1Cc1ccc(-c2ccccc2)cc1 | 26.3 µM | 5.4% | > 100 µM | > 10 µM | > 10 µM | > 50 µM | 24.8 µM | 83.2% | > 10 µM | > 10 µM |
| CN(C)C(=O)Cn1nnnc1Cc1ccc(-c2ccccc2)cc1 | > 100 µM | 4% | > 100 µM | > 10 µM | > 10 µM | > 50 µM | 5.1 µM | 0% | > 10 µM | > 10 µM |
| CC(=O)Cn1nnnc1Cc1ccc(-c2ccccc2)cc1 | > 100 µM | 0% | > 100 µM | > 10 µM | > 10 µM | > 50 µM | 5 µM | 11.4% | > 10 µM | > 10 µM |
| CC(C)Cn1nnnc1Cc1ccc(-c2ccccc2)cc1 | > 100 µM | 4.7% | > 100 µM | > 10 µM | 7.7 µM | > 50 µM | > 25 µM | 50.8% | > 10 µM | > 10 µM |
| CN(C)C(=O)Cn1nnc(Cc2ccc(-c3ccccc3)cc2)n1 | > 100 µM | 5.3% | > 100 µM | > 10 µM | > 10 µM | > 50 µM | > 25 µM | 0% | > 10 µM | > 10 µM |
| N#CCn1nnc(CNC(=O)c2ccc(-c3ccccc3)cc2)n1 | > 100 µM | 2.6% | > 100 µM | > 10 µM | > 10 µM | > 50 µM | > 25 µM | 0% | > 10 µM | > 10 µM |
| CN(C)C(=O)Cn1nnc(CNC(=O)c2ccc(-c3ccccc3)cc2)n1 | > 100 µM | 1.2% | > 100 µM | > 10 µM | > 10 µM | > 50 µM | 2.3 µM | 0% | > 10 µM | > 10 µM |
| N#CCn1nnnc1CNC(=O)c1ccc(-c2ccccc2)cc1 | > 100 µM | 6.3% | > 100 µM | > 10 µM | > 10 µM | > 50 µM | > 25 µM | 0% | > 10 µM | > 10 µM |
| COC(=O)Cn1nnnc1Cc1ccc(-c2ccccc2)cc1 | > 100 µM | 0% | > 100 µM | > 10 µM | > 10 µM | > 50 µM | 4.9 µM | 0% | > 10 µM | > 10 µM |
| N#CCn1nnc(Cc2ccc(-c3ccccc3)cc2)n1 | 16.2 µM | 0% | > 100 µM | > 10 µM | 6.2 µM | > 50 µM | 5.1 µM | 102% | > 10 µM | > 10 µM |
| CC(C)Cn1nnc(CNC(=O)c2ccc(-c3ccccc3)cc2)n1 | > 100 µM | 10.2% | 53.5 µM | > 10 µM | > 10 µM | > 50 µM | > 25 µM | 0% | > 10 µM | > 10 µM |
| CC(C)Cn1nnc(Cc2ccc(-c3ccccc3)cc2)n1 | 26.3 µM | 20.7% | 10 µM | > 10 µM | 4.7 µM | > 50 µM | > 25 µM | 136% | > 10 µM | 1.6 µM |
| CC(C)Cn1nnnc1CNC(=O)c1ccc(-c2ccccc2)cc1 | > 100 µM | 9.1% | 15 µM | > 10 µM | > 10 µM | > 50 µM | > 25 µM | 26.1% | > 10 µM | > 10 µM |
| COC(=O)Cn1nnc(CNC(=O)c2ccc(-c3ccccc3)cc2)n1 | > 100 µM | 2.2% | > 100 µM | > 10 µM | > 10 µM | > 50 µM | > 25 µM | 0% | > 10 µM | > 10 µM |
| CC(=O)Cn1nnnc1CNC(=O)c1ccc(-c2ccccc2)cc1 | > 100 µM | 7.7% | > 100 µM | > 10 µM | > 10 µM | > 50 µM | 12.5 µM | 0% | > 10 µM | > 10 µM |
| CC(=O)Cn1nnc(Cc2ccc(-c3ccccc3)cc2)n1 | > 100 µM | 0% | > 100 µM | > 10 µM | 5.2 µM | > 50 µM | > 25 µM | 61.4% | > 10 µM | > 10 µM |
| COC(=O)Cn1nnc(Cc2ccc(-c3ccccc3)cc2)n1 | > 100 µM | 0% | > 100 µM | > 10 µM | 8.1 µM | > 50 µM | > 25 µM | 36% | > 10 µM | > 10 µM |
